Assay results reported in PMC5594746 (Journal of biomolecular screening, 2016).

What was measured:
mutant hV2R [L83Q] = mutant hV2R [L83Q] (Homo sapiens, UniProt P30518, L83Q); experiment: V2R pharmacoperone cAMP luminescence; assay type: cell-based; conditions: for activity as powder (active = EC50 ≤ 5 μM): de novo powder samples, titration assay, tested for the first time as powders
How it was run: (§1)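 Cryopreserved cells carrying tet-regulated hV2R L83Q were thawed and plated at 2,000/well in growth medium. Compound was pin-added (0.4% DMSO), then incubated 17 h at 37 °C, 5% CO2. Cells were stimulated with 5 μM vasopressin (final) in serum-free medium containing 2.5 mM IBMX for 2 h. After 10 min at room temperature, cAMP-Glo was added (19 min), then Kinase-Glo (10 min). Luminescence, inversely proportional to cAMP, was read.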

V2R + DOX = experiment: V2R + Dox cAMP counterscreen; assay type: cell-based; conditions: Tet minus promoter inactive, no receptor protein made
How it was run: as §1

V2R = conditions: regardless of species tested; cited from earlier work
[1] = tested on: NDI associated V2R mutants; conditions: cited from earlier work

| activity as powder (active = EC50 ≤ 5 μM) (mutant hV2R [L83Q]) | Compound | other results |
| --- | --- | --- |
| lack of activity | O=C(Nc1nc2ccc(F)cc2s1)c1ccc(S(=O)(=O)N2CCCCC2)cc1 [SR-01000442043] | – |
| lack of activity | COc1ccc2nc(NC(=O)c3ccc(S(=O)(=O)N4CCCCC4)cc3)sc2c1 [SR-01000393329] | – |
| lack of activity | CCN(CC)S(=O)(=O)c1ccc(C(=O)Nc2nc3ccc(Cl)cc3s2)cc1 [SR-01000392254] | – |
| lack of activity | Cc1ccc2nc(NC(=O)c3cccc(Cl)c3)sc2c1 [SR-01000461570] | – |

More lines, now with the values behind:

| Compound | activity as powder (active = EC50 ≤ 5 μM) (mutant hV2R [L83Q]) | other results |
| --- | --- | --- |
| CN[C@@H]1C[C@H]2O[C@@](C)([C@@H]1OC)n1c3ccccc3c3c4c(c5c6ccccc6n2c5c31)C(=O)NC4 [staurosporine, reference compound] | – | % activation, primary screen (mutant hV2R [L83Q]; singlicate, nominal 5.22 μM, normalized to SR121463 high control): ≤ −50% |
| COc1ccc(-c2csc(NC(=O)c3ccc(S(=O)(=O)N4CC(C)CC(C)C4)cc3)n2)cc1C (stereo not shown) [SR-01000443595] | – | EC50 (mutant hV2R [L83Q]; de-novo powder sample, CRC format): 70 nM |
| CCOc1ccc2c(c1)C1(CCC(OCCN3CCOCC3)CC1)C(=O)N2S(=O)(=O)c1ccc(C(=O)NC(C)(C)C)cc1OC (stereo not shown) [SR121463] | – | response of + Dox cells (V2R + DOX): non-responsive; Ki (V2R): low nanomolar; number of NDI associated V2R mutants on which active [1]: at least 8 |
| Cc1ccc2nc(NC(=O)c3cc(I)ccc3Cl)sc2c1 [SR-01000405773] | lack of activity | – |
